≈ marks a conversion by molar mass, not a printed value. Where a SMILES comes first, the peptide text is derived from it. [ ]: non-standard residue; d: D form. 3Abz = Nc1cccc(C(=O)O)c1; Orn = NCCC[CH](N)C(=O)O
What was measured:
[1] = test system: Staphylococcus epidermidis; assay: Antibacterial activity against methicillin-resistant Staphylococcus epidermidis ATCC 51625 assessed as growth inhibition after 18 hrs by CLSI microdilution broth assay; type: functional; details: ATCC 51625, 18 h
In short: (§1)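 Modified CLSI broth microdilution in Mueller-Hinton broth. Wells held 90 µL of about 2 × 10^5 CFU/mL inoculum plus 10 µL of serially diluted peptidomimetic, range 0.7-100 µg/mL. Plates were incubated overnight with agitation at 37 °C and absorbance read at 600 nm after 18 h. Controls: inoculum without compound, and uninoculated broth. Run in triplicate.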

[2] = Induction of hemolysis in human RBC assessed as hemoglobin release after 1 hr by microtiter plate reader analysis; type: cell-based, Erythrocyte; details: for HC10: erythrocyte, 1 h; for HC50 at 1 h: red blood cells
In short: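 Freshly isolated human RBCs washed three times in PBS (35 mM phosphate, 150 mM NaCl, pH 7.2) and used as a 4% (v/v) suspension. Mixed 1:1 with twofold serial dilutions of compound, incubated 1 h at 37 °C without agitation, then centrifuged. Supernatant A540 read. PBS defined 0% and 1% Triton X-100 defined 100% lysis; HC50 and HC10 derived.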

[3] = Retention time of the compound by HPLC analysis; type: physicochemical
In short: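 Analytical RP-HPLC on a C18 column (5 µm, 4.6 × 250 mm) at room temperature. Run a linear gradient of 0.5-60% acetonitrile containing 0.05% TFA against water containing 0.05% TFA at 0.5 mL/min.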

[4] = test system: Escherichia coli; assay: Antibacterial activity against Escherichia coli MTCC 723 assessed as growth inhibition after 18 hrs by CLSI microdilution broth assay; type: functional; details: MTCC 723, 18 h
[5] = test system: Pseudomonas aeruginosa; assay: Antibacterial activity against Pseudomonas aeruginosa MTCC 2295 assessed as growth inhibition after 18 hrs by CLSI microdilution broth assay; type: functional; details: MTCC 2295, 18 h
[6] = test system: Staphylococcus aureus; assay: Antibacterial activity against Staphylococcus aureus MTCC 3160 assessed as growth inhibition after 18 hrs by CLSI microdilution broth assay; type: functional; details: MTCC 3160, 18 h
[7] = test system: Bacillus subtilis; assay: Antibacterial activity against Bacillus subtilis MTCC 2763 assessed as growth inhibition after 18 hrs by CLSI microdilution broth assay; type: functional; details: MTCC 2763, 18 h
[8] = test system: Staphylococcus aureus; assay: Antibacterial activity against methicillin-resistant Staphylococcus aureus ATCC BAA-1720 assessed as growth inhibition after 18 hrs by CLSI microdilution broth assay; type: functional; details: ATCC BAA-1720, 18 h; in short: as §1
[9] = Selectivity ratio of HC50 for hemolysis in human RBC to MIC for Staphylococcus aureus

Row | Structure (SMILES) | MIC [1] [µg/mL] | HC10 [2] [µg/mL] | HC50 at 1 h [2] [µg/mL] | Retention_time [3] [min] | MIC [4] [µg/mL] | MIC [5] [µg/mL] | MIC [6] [µg/mL] | MIC [7] [µg/mL] | MIC [8] [µg/mL] | Selectivity ratio [9]
1 | N=C(N)NCCCC(NC(=O)c1cccc(NC(=O)C(N)Cc2c[nH]c3ccccc23)c1)C(N)=O (centres undefined) | > 200 | 400 | > 500 | 26.553 | > 200 | > 200 | > 200 | > 200 | > 200 | 
2 | N=C(N)NCCCC(NC(=O)C(Cc1ccccc1)NC(=O)c1cccc(NC(=O)C(Cc2ccccc2)NC(=O)C(CCCNC(=N)N)NC(=O)C(N)Cc2ccccc2)c1)C(N)=O (centres undefined) (H-FRF[3Abz]FR-NH2; configuration not given here) | 120 (≈ 135 µM) | 125 | 310 | 26.225 | > 200 | > 200 | 120 (≈ 135 µM) | 150 (≈ 169 µM) | 125 (≈ 140 µM) | 2.58
3 | NCCCC(NC(=O)C(Cc1ccccc1)NC(=O)c1cccc(NC(=O)C(Cc2ccccc2)NC(=O)C(CCCN)NC(=O)C(N)Cc2ccccc2)c1)C(N)=O (centres undefined) (H-F[Orn]F[3Abz]F[Orn]-NH2; configuration not given here) | > 200 | 180 | 400 | 25.038 | > 200 | > 200 | 150 (≈ 186 µM) | > 200 | > 200 | 2.66
4 | N=C(N)NCCCC(N)C(=O)NC(CCCNC(=N)N)C(=O)NC(Cc1ccccc1)C(=O)Nc1cccc(C(=O)NC(Cc2ccccc2)C(=O)NC(CCCNC(=N)N)C(N)=O)c1 (centres undefined) (H-RRF[3Abz]FR-NH2; configuration not given here) | 170 (≈ 189 µM) | 130 | 375 | 24.871 | > 200 | > 200 | 150 (≈ 167 µM) | 200 (≈ 222 µM) | 150 (≈ 167 µM) | 2.5
5 | N=C(N)NCCCC(N)C(=O)NC(CCCNC(=N)N)C(=O)NC(Cc1c[nH]c2ccccc12)C(=O)NC(Cc1c[nH]c2ccccc12)C(=O)NC(CCCNC(=N)N)C(N)=O (centres undefined) (H-RRWWR-NH2; configuration not given here) | 20 (≈ 23.3 µM) | 90 | 240 | 29.606 | 75 (≈ 87.4 µM) | 100 (≈ 117 µM) | 25 (≈ 29.1 µM) | 70 (≈ 81.6 µM) | 25 (≈ 29.1 µM) | 9.6
6 | N=C(N)NCCCC(N)C(=O)NC(CCCNC(=N)N)C(=O)NC(Cc1c[nH]c2ccccc12)C(=O)Nc1cccc(C(=O)NC(Cc2c[nH]c3ccccc23)C(=O)NC(CCCNC(=N)N)C(N)=O)c1 (centres undefined) (H-RRW[3Abz]WR-NH2; configuration not given here) | 6.25 (≈ 6.4 µM) | 100 | 355 | 27.402 | 17.5 (≈ 17.9 µM) | 25 (≈ 25.6 µM) | 6.25 (≈ 6.4 µM) | 25 (≈ 25.6 µM) | 5 (≈ 5.12 µM) | 56.8
7 | N=C(N)NCCCC(N)C(=O)NC(Cc1c[nH]c2ccccc12)C(=O)NC(CCCNC(=N)N)C(=O)Nc1cccc(C(=O)NC(Cc2c[nH]c3ccccc23)C(=O)NC(CCCNC(=N)N)C(N)=O)c1 (centres undefined) (H-RWR[3Abz]WR-NH2; configuration not given here) | 50 (≈ 51.2 µM) | 210 | 400 | 27.446 | 120 (≈ 123 µM) | 120 (≈ 123 µM) | 50 (≈ 51.2 µM) | 125 (≈ 128 µM) | 40 (≈ 40.9 µM) | 8
8 | N=C(N)NCCCC(N)C(=O)NC(Cc1c[nH]c2ccccc12)C(=O)NC(Cc1c[nH]c2ccccc12)C(=O)Nc1cccc(C(=O)NC(CCCNC(=N)N)C(=O)NC(CCCNC(=N)N)C(N)=O)c1 (centres undefined) (H-RWW[3Abz]RR-NH2; configuration not given here) | 25 (≈ 25.6 µM) | 255 | 420 | 26.96 | 70 (≈ 71.6 µM) | 75 (≈ 76.8 µM) | 25 (≈ 25.6 µM) | 75 (≈ 76.8 µM) | 25 (≈ 25.6 µM) | 16.8

Source: ChEMBL document CHEMBL3286351, “Antibacterial evaluation of structurally amphipathic, membrane active small cationic peptidomimetics: synthesized by incorporating 3-amino benzoic acid as peptidomimetic element” (Eur J Med Chem, 2014)
